Test results taken from article PMC8359806 (Science translational medicine, 2020).

Experiments:
[1] = system: lipoprotein lipase (LPL); test: Ex vivo TG lipolysis; assay type: biochemical; conditions: human apoC-II-deficient plasma (TG=1711 mg/dL) with added LPL
Method in brief: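 Human apoC-II-deficient plasma (TG=1711 mg/dL) was spiked with LPL plus test compound at the indicated concentrations or at 10 μM. LPL activity was read as NEFA generation, measured enzymatically. Results are the mean of triplicates ± S.D. (two-way ANOVA, Bonferroni post-test), or N=8 at 10 μM (Mann-Whitney).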

[2] = target: apoC-III (Homo sapiens, UniProt P02656); assay type: biochemical; conditions: 33 μM apoC-III added to pooled human HTG plasma (TG=360 mg/dL) with LPL
Chain of apoC-III (P02656 21-99): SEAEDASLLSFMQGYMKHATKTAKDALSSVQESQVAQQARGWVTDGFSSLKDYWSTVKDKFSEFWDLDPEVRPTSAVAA
Method in brief: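 Pooled human HTG plasma (TG=360 mg/dL) was incubated with LPL and test compound at 0–100 μM (0–0.47 mg/mL), with or without 33 μM apoC-III. Reference conditions were LPL alone and LPL with apoC-III. Lipolysis was read as NEFA generation, measured enzymatically. Results are the mean of triplicates ± S.D. (two-way ANOVA, Bonferroni post-test).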

stimulation of ex vivo lipolysis [1]	inhibition of ex vivo lipolysis of TG [2]	Substance
only partial activity	–	TYLPAVDEKLRDLYSKSTAAMSTYTGIFTDQVLSVLKGEE [RCH2]
–	approximately 40%	apoC-III: apolipoprotein C-III, inhibits LPL
